# Experimental data as given in article PMC3018560 (Antiviral research, 2010).
# Key:
# [1] = system: HIV; details: anti-HIV agent, patients; ref Fischl et al., 1994; cited from earlier work
# [2] = mouse; ref Alonzi et al., 2008; cited from earlier work
# [3] = human; ref Lindahl et al., 2005; cited from earlier work
# [4] = system: DENV (serotype 2, TSV01 strain); assay: Dengue viremia model in AG129 mouse, plasma virus titer by plaque assay; type: in vivo; details: AG129 mice
# How it was run: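 AG129 mice (lacking type I and type II interferon receptors), 7 to 8 weeks old, 6 per dosing group, challenged i.p. with 5×10^6 pfu/mouse. Ribavirin dosed once daily and imino sugars twice daily at 12 hr intervals for 3 consecutive days post-infection; PBS to controls. Plasma virus titer by plaque assay on blood drawn day 3. Reported as average and standard deviation; student t test versus PBS control.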
structure (smiles),measurement,setting,value
CCCCN1C[C@H](O)[C@@H](O)[C@H](O)[C@H]1CO [NBDNJ],Antiviral efficacy in phase II clinical trial,[1],did not demonstrate any antiviral efficacy
same,T1/2,[2],1.34 h
NC(=O)c1ncn([C@@H]2O[C@H](CO)[C@@H](O)[C@H]2O)n1 [ribavirin],Systematic concentration,[3],~ 15 μM
same,Effect on viremia of dose increase,[4]; ribavirin dose raised from 40mg/kg to 80mg/kg,did not improve its antiviral effect
same,Effect on viremia,"[4]; ribavirin oral 40mg/kg once daily alone, 3 days (Fig. 5A)",did not reduce viremia
